Test results from publication PMC3882305 (The Pediatric Infectious Disease Journal, 2013).
Read-outs that look alike come from different tables or passages of the source.

What was measured:
HIV [1] = conditions: mostly PI-experienced, aged 6 to 17 years; time to loss of virologic response; cited from earlier work
HIV-1 [2] = conditions: ITT (missing = failure), cited from earlier work
HIV [3] = conditions: once-daily, cited from earlier work
[4] = Steady-state plasma APV/RTV/FPV pharmacokinetics in HIV-1-infected children; type: in vivo
Method in brief: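 Dosing used FPV 50 mg/mL oral suspension or 700 mg tablets (≥39 kg), with RTV 80 mg/mL solution or 100 mg capsules (≥33 kg). At week 2, intensive sampling was taken at 0, 1, 2, 4, 6, 8 and 12 h postdose, plus predose samples every 4–12 weeks. Noncompartmental AUC(0–τ), Cmax, Cτ and CL/F were calculated; actual dose had to be within 10% of nominal. Log-transformed mixed-effect ANOVA gave geometric LS mean ratios (90% CI) versus historical healthy adults on FPV 1400 mg BID (n=190) or FPV/RTV 700/100 mg BID (n=159).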

[5] = Safety: adverse events, laboratory abnormalities, growth; type: in vivo, HIV-1–infected children; conditions: for subjects with at least 1 drug-related AE: 2- to <6-year olds (FPV/RTV 2/19; FPV 12/20); for change in median height and weight Z scores: week 48; for subjects with an AE leading to permanent discontinuation of study drug and withdrawal from the study: whole treatment group; for subjects reporting AEs: whole treatment group (FPV 19/20; FPV/RTV 83/89); for subjects with at least 1 drug-related grade 2–4 AE: whole treatment group (FPV/RTV 10/89; FPV 2/20)
Method in brief: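 AEs, growth parameters, hematology and clinical chemistry including a lipid panel were assessed every 4–12 weeks, with follow-up 4 weeks after withdrawal. Severity was graded by the DAIDS Toxicity Table (2004). All study drug was stopped for grade 3/4 AE or toxicity unless clearly unrelated.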

HIV-1 [6] = experiment: Antiviral response: plasma HIV-1 RNA <400 copies/mL, ITT; type: in vivo, HIV-1–infected children
Method in brief: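 Children aged 2–18 years received twice-daily FPV ± RTV plus 2 or 3 active NRTIs, with plasma HIV-1 RNA measured every 4–12 weeks. The ITT (exposed) population was all subjects with ≥1 documented dose. In the snapshot analysis, response at each visit was taken from the last HIV-1 RNA within the visit window. Missing data counted as nonresponse, as did switching or adding background ART, unless toxicity-driven before week 2.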

CD4+ cell = CD4+ cell response; type: in vivo, HIV-1–infected children; conditions: week 48; for median CD4+ cell count change from baseline / median percentage CD4+ cell count change from baseline: whole treatment group
Method in brief: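 Lymphocyte subsets were monitored every 4–12 weeks in children given twice-daily FPV ± RTV with an NRTI background, with visits at weeks 2, 4, 8, 12, 16, 24, 36 and 48. CD4+ cell count and CD4+ percentage at week 48 were expressed as change from baseline and summarized as medians.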

[7] = study APV20003, cited from earlier work
[8] = 2- to <6-year olds (FPV 10/20, all grade 1; FPV/RTV 1/19, grade 2)

For CC(C)CN(C[C@@H](O)[C@H](Cc1ccccc1)NC(=O)O[C@H]1CO[C@H]2OCC[C@H]21)S(=O)(=O)c1ccc(N)cc1 [RTV-boosted darunavir, darunavir], the “children achieving a viral load of <400 copies/mL at week 48” value (HIV [1]) is given as 59%.
For lopinavir (LPV)/RTV [LPV/RTV], the “subjects with HIV-1 RNA <400 copies/mL after 48 weeks” value (“subjects … after 48 weeks” for short) (HIV-1 [2]; ART-naïve) is given as 88%, the “subjects … after 48 weeks” value (HIV-1 [2]; PI-experienced/NRTI-experienced) is given as 58% and the “subjects … after 48 weeks” value (HIV-1 [2]; PI-naïve/NRTI-experienced) is given as 84%.
In the case of COC(=O)N[C@H](C(=O)N[C@@H](Cc1ccccc1)[C@@H](O)CN(Cc1ccc(-c2ccccn2)cc1)NC(=O)[C@@H](NC(=O)OC)C(C)(C)C)C(C)(C)C [RTV-boosted atazanavir, atazanavir], the “response rate for HIV RNA <400 copies/mL at week 48” value (HIV [3]; ART-experienced 6- to <18-year olds (8/25)) is given as 32% and the “response rate for HIV RNA <400 copies/mL at week 48” value (HIV [3]; ART-naïve 6- to <18-year olds (14/16)) is given as 88%.
For CC(C)CN(C[C@@H](OP(=O)(O)O)[C@H](Cc1ccccc1)NC(=O)O[C@H]1CCOC1)S(=O)(=O)c1ccc(N)cc1 [FPV, Fosamprenavir], the “plasma amprenavir exposures compared with 1400 mg twice-daily in adults” value ([4]; 30 mg/kg twice-daily, 2- to <6-year olds) was “higher”, the “samples with undetectable plasma FPV prodrug concentrations” value ([4]; plasma) was 98% and the “incidence of drug-related vomiting” value [5, 8] was 50%. The “subjects with at least 1 drug-related AE” value [5] was 60%, the “grade 3/4 hypertriglyceridemia, raised total cholesterol or raised low density lipoprotein cholesterol” value ([5]; FPV group) was “no grade 3/4 reports” and the “change in median height and weight Z scores” value [5] was “Small increases”. The “subjects with an AE leading to permanent discontinuation of study drug and withdrawal from the study” value [5] was “none”, the “subjects reporting AEs” value [5] was 95% and the “subjects with at least 1 drug-related grade 2–4 AE” value [5] was 10%. The “subjects with HIV-1 RNA <400 copies/mL at week 48” value (from here on “subjects … at week 48”) (HIV-1 [6]; FPV treatment group (PI-naïve, 2 to <6 yr), snapshot analysis) was 60%, the “median CD4+ cell count change from baseline” value (CD4+ cell) was 340 cells/mm^3 and the “median percentage CD4+ cell count change from baseline” value (CD4+ cell) was 8%. For the same molecule, the “APV exposures compared with adults receiving FPV/RTV 1400/200 mg QD” value ([7]; 6- to 18-year-old children, 30/6 mg/kg QD) was “comparable”.
In the case of fosamprenavir/ritonavir [FPV/RTV], the “APV AUC(0–τ) and Cmax compared with adults receiving FPV/RTV 700/100 mg BID” value ([4]; FPV/RTV 15/3 mg/kg BID, 6- to <12-year olds and 12- to 18-year olds) is reported as “lower”, the “higher plasma APV AUC(0–τ), Cmax and Cτ values than historical adults receiving FPV/RTV 700/100 mg BID” value ([4]; FPV/RTV 23/3 mg/kg BID, 2- to <6-year olds) is reported as “approximately 50%” and the “plasma APV exposures compared with the historical adult population” value ([4]; FPV/RTV 700/100 mg BID, 12- to 18-year-old subjects ≥39 kg) is reported as “similar”. The “incidence of drug-related vomiting” value [5, 8] was 5%, the “subjects with at least 1 drug-related AE” value [5] was 11% and the “incidence of drug-related vomiting” value ([5]; 6- to <12-year olds (9/30; 7 grade 1 and 2 grade 2)) was 30%. For the same molecule, the “subjects with drug-related AEs” value ([5]; 6- to <12-year olds (13/30)) was 43%, the “AEs leading to permanent discontinuation of study drug” value ([5]; 6- to <12-year olds (hypertriglyceridemia)) was 1 and the “incidence of drug-related vomiting” value ([5]; 12- to 18-year olds (3/40, all grade 1)) was 8%. The “subjects with drug-related AEs” value ([5]; 12- to 18-year olds (15/40)) was 38%, the “AEs leading to permanent discontinuation of study drug” value ([5]; 12- to 18-year olds (adverse drug reaction and pyelonephritis)) was 2 and the “grade 3/4 hypertriglyceridemia” value ([5]; FPV/RTV group) was “no reports”. The “grade 2–4 diarrhea” value ([5]; FPV/RTV group (2/89)) was 2%, the “grade 3 increases in total cholesterol” value ([5]; FPV/RTV group (2 subjects)) was 5% and the “grade 2–4 vomiting” value ([5]; FPV/RTV group (3/89)) was 3%. For the same molecule, the “grade 3 increases in low density lipoprotein cholesterol” value ([5]; FPV/RTV group (4 subjects)) was 9%, the drug-related nausea ([5]; adolescent group (6/40)) was 15% and the drug-related diarrhea ([5]; adolescent group (7/40)) was 18%. The “change in median height and weight Z scores” value [5] was “Small increases”, the “subjects with an AE leading to permanent discontinuation of study drug and withdrawal from the study” value [5] was “Four” and the “subjects reporting AEs” value [5] was 93%. The “subjects with at least 1 drug-related grade 2–4 AE” value [5] was 11%, the “subjects … at week 48” value (HIV-1 [6]; 2- to <6-year olds (14/19)) was 74% and the “subjects … at week 48” value (HIV-1 [6]; 6- to <12-year-old (16/30)) was 53%. For the same molecule, the “subjects … at week 48” value (HIV-1 [6]; 12- to 18-year-old (25/40)) was 63%, the “subjects … at week 48” value (HIV-1 [6]; ART-naïve subjects, snapshot analysis) was 83% and the “subjects … at week 48” value (HIV-1 [6]; PI-experienced subjects, snapshot analysis) was 48%. For the same molecule, the “subjects … at week 48” value (HIV-1 [6]; PI-naïve/NRTI-experienced subjects, snapshot analysis) was 65%, the “subjects … at week 48” value (HIV-1 [6]; range across age groups, intent-to-treat [exposed], snapshot analysis) was 53–74% and the “median CD4+ cell count change” value (CD4+ cell; 2- to <6-year olds) was 174 cells/mm^3. The “percentage CD4+ cell count change” value (CD4+ cell; 2- to <6-year olds) was 10%, the “median CD4+ cell count change” value (CD4+ cell; 6- to <12-year olds) was 210 cells/mm^3 and the “percentage CD4+ cell count change” value (CD4+ cell; 6- to <12-year olds) was 7%. The “median CD4+ cell count change” value (CD4+ cell; 12- to 18-year olds) was 140 cells/mm^3, the “percentage CD4+ cell count change” value (CD4+ cell; 12- to 18-year olds) was 7% and the “median CD4+ cell count change from baseline” value (CD4+ cell) was 190 cells/mm^3. The “median percentage CD4+ cell count change from baseline” value (CD4+ cell) was 8% and the “lower APV exposure than adults receiving FPV/RTV 1400/200 mg QD” value ([7]; 2- to <6-year-old children, FPV/RTV 30/6 mg/kg QD) was ~ 28%.
With CC(C)c1nc(CN(C)C(=O)N[C@H](C(=O)N[C@@H](Cc2ccccc2)C[C@H](O)[C@H](Cc2ccccc2)NC(=O)OCc2cncs2)C(C)C)cs1 [RTV, ritonavir] the “plasma RTV Cτ” value ([4]; RTV 3 mg/kg BID in combination with FPV, across the age groups) was “higher”.
